How the values were obtained:
Conditions in all cases: stereoisomer not certain
O52E8 = system: O52E8
In short: (§1)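 Transient luciferase assays in mammalian cell lines were common, though methods varied by source. The values come from published papers and their supplementary material, with extra details from the original authors when needed. Responsive refers to a measured signal the original authors judged statistically different from baseline, and non-responsive (inactive) to the remainder.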

O52H1 = system: O52H1
O52H1, sequence (as listed by the source): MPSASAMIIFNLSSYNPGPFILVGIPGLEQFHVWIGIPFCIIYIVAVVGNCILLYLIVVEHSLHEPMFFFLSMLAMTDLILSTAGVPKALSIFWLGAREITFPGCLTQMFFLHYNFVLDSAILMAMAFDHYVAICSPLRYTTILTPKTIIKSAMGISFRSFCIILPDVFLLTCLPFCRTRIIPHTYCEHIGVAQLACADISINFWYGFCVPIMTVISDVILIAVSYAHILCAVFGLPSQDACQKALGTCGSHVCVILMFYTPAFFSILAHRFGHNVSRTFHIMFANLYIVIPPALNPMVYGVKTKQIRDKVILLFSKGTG
In short: as §1

O51V1 L36F N51T G96W = system: O51V1 L36F N51T G96W
In short: as §1

O52A1 = system: O52A1
O52A1, sequence (as listed by the source): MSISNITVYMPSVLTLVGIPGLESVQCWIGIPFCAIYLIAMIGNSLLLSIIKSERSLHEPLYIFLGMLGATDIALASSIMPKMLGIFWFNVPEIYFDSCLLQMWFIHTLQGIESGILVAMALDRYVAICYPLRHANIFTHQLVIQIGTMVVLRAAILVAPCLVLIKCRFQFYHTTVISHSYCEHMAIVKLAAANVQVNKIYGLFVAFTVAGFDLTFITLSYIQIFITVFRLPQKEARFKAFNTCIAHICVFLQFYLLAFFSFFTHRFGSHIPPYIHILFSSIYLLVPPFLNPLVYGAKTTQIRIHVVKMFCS
In short: as §1

O52B6 V288I = system: O52B6 V288I
O52B6 V288I, sequence (as listed by the source, stated change not applied): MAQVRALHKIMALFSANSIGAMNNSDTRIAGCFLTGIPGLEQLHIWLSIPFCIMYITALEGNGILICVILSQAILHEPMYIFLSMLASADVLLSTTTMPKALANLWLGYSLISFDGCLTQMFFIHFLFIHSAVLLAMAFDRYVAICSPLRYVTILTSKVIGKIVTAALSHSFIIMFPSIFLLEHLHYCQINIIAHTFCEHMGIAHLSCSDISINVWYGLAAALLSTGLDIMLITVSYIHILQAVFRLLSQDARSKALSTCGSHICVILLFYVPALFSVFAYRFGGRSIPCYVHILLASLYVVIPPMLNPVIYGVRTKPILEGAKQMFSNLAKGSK
In short: as §1

O52E2 R264C = system: O52E2 R264C
O52E2 R264C, sequence (as listed by the source, stated change not applied): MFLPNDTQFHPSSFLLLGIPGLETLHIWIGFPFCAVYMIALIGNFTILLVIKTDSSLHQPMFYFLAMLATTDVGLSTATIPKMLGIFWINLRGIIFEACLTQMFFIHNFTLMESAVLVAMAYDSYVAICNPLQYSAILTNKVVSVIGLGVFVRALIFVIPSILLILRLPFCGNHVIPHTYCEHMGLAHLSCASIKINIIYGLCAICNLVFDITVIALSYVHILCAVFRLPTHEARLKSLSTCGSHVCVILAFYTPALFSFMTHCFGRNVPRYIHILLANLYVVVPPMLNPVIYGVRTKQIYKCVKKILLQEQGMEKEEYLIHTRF
In short: as §1

O52E4 = system: O52E4
O52E4, sequence (as listed by the source): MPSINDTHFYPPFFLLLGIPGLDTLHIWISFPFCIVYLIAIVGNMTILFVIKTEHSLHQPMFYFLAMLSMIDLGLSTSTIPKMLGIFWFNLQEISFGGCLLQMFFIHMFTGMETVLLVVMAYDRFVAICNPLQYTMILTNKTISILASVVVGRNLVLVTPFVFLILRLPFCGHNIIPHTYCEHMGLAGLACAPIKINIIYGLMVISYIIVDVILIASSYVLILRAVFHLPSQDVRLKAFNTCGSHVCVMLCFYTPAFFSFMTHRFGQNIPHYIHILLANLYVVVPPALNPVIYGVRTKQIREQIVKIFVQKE
In short: as §1

O52E5 = system: O52E5
O52E5, sequence (as listed by the source): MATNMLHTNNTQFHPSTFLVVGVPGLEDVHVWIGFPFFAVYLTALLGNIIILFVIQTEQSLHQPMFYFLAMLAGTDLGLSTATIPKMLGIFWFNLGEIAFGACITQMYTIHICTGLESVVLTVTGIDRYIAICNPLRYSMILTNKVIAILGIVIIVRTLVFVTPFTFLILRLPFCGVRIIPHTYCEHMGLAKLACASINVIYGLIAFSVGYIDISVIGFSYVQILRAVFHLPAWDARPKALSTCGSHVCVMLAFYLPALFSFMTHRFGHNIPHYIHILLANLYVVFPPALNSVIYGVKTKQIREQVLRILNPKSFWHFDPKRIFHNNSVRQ
In short: as §1

O52H1 A89T H130R C242R = system: O52H1 A89T H130R C242R
In short: as §1

O52H1 H130R C242R = system: O52H1 H130R C242R
In short: as §1

O52I2 I74L = system: O52I2 I74L
O52I2 I74L, sequence (as listed by the source, stated change not applied): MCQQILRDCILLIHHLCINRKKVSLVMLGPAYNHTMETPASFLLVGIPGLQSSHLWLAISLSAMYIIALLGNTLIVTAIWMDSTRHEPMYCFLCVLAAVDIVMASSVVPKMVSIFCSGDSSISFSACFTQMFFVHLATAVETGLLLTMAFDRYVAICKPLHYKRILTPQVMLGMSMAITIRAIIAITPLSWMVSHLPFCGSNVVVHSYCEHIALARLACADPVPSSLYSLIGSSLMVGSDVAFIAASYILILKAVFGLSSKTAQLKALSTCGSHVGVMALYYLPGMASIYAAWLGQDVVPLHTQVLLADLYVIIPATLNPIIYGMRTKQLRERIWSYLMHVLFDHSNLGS
In short: as §1

O52J3 T77A V128I Q141L = system: O52J3 T77A V128I Q141L
In short: as §1

O52K1 A119T A149T = system: O52K1 A119T A149T
In short: as §1

O52K1 Q52R = system: O52K1 Q52R
O52K1 Q52R, sequence (as listed by the source, stated change not applied): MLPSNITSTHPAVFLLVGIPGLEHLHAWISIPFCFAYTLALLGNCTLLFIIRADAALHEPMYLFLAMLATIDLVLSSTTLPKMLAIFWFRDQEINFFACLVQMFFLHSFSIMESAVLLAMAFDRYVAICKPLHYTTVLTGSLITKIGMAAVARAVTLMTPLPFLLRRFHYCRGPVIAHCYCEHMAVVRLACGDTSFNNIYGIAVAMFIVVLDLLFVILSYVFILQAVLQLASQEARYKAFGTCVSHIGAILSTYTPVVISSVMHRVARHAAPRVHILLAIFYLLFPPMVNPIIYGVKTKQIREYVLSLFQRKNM
In short: as §1

O52L1 = system: O52L1
O52L1, sequence (as listed by the source): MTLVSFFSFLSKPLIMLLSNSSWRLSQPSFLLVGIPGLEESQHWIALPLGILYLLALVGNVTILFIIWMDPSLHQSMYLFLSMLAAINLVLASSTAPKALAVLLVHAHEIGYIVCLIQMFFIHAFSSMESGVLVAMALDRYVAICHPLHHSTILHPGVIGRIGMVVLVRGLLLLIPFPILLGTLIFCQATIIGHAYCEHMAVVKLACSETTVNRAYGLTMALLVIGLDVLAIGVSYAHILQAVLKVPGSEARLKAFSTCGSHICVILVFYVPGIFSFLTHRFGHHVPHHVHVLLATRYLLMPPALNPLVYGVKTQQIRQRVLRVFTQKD
In short: as §1

O52M1 S305R = system: O52M1 S305R
O52M1 S305R, sequence (as listed by the source, stated change not applied): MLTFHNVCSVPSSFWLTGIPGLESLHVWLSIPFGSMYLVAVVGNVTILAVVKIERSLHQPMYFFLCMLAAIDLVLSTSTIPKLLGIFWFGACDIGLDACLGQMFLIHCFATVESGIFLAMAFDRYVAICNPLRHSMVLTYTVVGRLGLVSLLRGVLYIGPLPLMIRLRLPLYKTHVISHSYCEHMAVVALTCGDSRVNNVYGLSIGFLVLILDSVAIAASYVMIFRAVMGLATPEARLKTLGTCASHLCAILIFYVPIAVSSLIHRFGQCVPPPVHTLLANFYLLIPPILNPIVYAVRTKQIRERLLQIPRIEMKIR
In short: as §1

O52N1 R167C F247I = system: O52N1 R167C F247I
In short: as §1

O52N2 S249A H264R = system: O52N2 S249A H264R
In short: as §1

O52W1 H239R L254Q = system: O52W1 H239R L254Q
In short: as §1

O56A3 = system: O56A3
O56A3, sequence (as listed by the source): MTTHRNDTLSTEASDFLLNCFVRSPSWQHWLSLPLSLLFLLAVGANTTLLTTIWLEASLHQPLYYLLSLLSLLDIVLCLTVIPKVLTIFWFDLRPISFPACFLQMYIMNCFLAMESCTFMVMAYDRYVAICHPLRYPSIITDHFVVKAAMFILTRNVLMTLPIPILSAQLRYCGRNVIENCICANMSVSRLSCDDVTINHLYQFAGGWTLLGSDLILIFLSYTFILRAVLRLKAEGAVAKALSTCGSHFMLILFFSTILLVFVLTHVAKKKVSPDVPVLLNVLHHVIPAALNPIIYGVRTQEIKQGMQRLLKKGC
In short: as §1

Measured: odorant receptor agonist call;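 further: active if original authors judged signal statistically different from baseline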

O52E8, sequence (as listed by the source): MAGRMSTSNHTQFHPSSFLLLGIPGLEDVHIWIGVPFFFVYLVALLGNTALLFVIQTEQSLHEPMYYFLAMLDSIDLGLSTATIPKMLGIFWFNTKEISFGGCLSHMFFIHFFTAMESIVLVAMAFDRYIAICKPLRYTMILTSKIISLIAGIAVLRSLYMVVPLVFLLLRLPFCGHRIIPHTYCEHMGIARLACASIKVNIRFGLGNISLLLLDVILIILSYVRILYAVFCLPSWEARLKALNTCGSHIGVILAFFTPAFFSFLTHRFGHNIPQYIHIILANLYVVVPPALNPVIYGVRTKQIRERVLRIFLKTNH

Cc1c([N+](=O)[O-])c(C)c([N+](=O)[O-])c(C(C)(C)C)c1[N+](=O)[O-]
inactive: O52E8 | O52H1

C=CCOC(=O)Cc1ccccc1
inactive: all assays above

Source: the M2OR odorant receptor database
